Results on 12 molecules are retold here after ChEMBL document CHEMBL4316603, “Fluorination of Photoswitchable Muscarinic Agonists Tunes Receptor Pharmacology and Photochromic Properties” (J Med Chem, 2019).

The term pEC50 denotes the negative decadic logarithm of the EC50, by convention in mol/L. A high value points to a low EC50. A word on the pIC50: it is the IC50 on a negative log10 scale, so that one unit is a factor of ten. Lower therefore signals a high IC50.

Series [1] concerns the target T1, Muscarinic acetylcholine receptor M1 (Homo sapiens, UniProt P11229).
T1 sequence (P11229 whole entry): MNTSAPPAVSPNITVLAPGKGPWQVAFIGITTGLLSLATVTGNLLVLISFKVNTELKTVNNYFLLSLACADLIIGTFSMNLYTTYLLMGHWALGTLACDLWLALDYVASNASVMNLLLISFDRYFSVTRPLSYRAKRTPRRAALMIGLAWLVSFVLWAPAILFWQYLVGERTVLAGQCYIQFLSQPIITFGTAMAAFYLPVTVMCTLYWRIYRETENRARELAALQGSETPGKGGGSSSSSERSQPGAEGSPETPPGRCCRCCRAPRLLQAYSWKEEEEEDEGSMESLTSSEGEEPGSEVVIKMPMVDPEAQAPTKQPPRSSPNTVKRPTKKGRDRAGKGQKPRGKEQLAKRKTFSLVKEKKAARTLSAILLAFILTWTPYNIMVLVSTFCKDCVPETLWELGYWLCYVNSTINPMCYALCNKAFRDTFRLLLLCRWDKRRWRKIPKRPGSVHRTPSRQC
Kind of series: Agonist activity at human muscarinic M1 receptor expressed in HEK293T cells co-expressing Galpha subunit and PLC-beta3 by split luciferase complementation assay. It counts as cell-based.

A short description of series [2]: Chemical stability of the compound at 50 uM incubated for 120 mins under dark conditions by UV-vis spectroscopic analysis. It counts as physicochemical. Conditions: 2 h.
For series [3], the target named is Muscarinic acetylcholine receptor. The series can be described thus: Displacement of [3H]-QNB from muscarinic receptor in rat brain membranes incubated for 45 mins under dark conditions by radioligand binding assay. It counts as cell membranes. The essentials: (§1)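 Rat brain cortex membranes (meninges and white matter removed, homogenized and centrifuged twice at 50,000 x g, stored at -80 °C). Each tube held 20 μg membrane protein, 200 pM [³H]QNB and competitor at varying concentrations in 10 mM Tris-HCl pH 7.0 with 6 mM MgCl₂, incubated 45 min at 25 °C. Nonspecific binding was defined with 2 μM atropine. Samples were filtered on glass fiber, washed twice with ice-cold buffer and counted by scintillation.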

Series [4] shares this target. Kind of series: Displacement of [3H]-QNB from muscarinic receptor in rat brain membranes incubated for 45 mins under irradiation exposure at 365 nm by radioligand binding assay. It counts as cell membranes. The essentials: as §1
For orientation: In a radioligand displacement assay an active substance lowers the binding of a labelled ligand.

The structures appear in SMILES notation.

On to `C[N+](C)(C)CC#CCOC1=NOCC1`, for which the pEC50 in series [1] is 8.9.
In series [1], `C[N+](C)(CC#CCOC1=NOCC1)Cc1cc(F)c(/N=N\c2c(F)cccc2F)c(F)c1.[Br-]` yielded a pEC50 of 7.14. Further, in series [2], the Stability result was “Stable”.
In series [1], `C[N+](C)(CC#CCOC1=NOCC1)CCCCCC[N+](C)(C)CC#CCOC1=NOCC1` showed a pEC50 of 6.77.
In series [1], `C[N+](C)(CC#CCOC1=NOCC1)CCCC[N+](C)(C)CC#CCOC1=NOCC1` yielded a pEC50 of 6.49.
For the molecule `C[N+](C)(CC#CCOC1=NOCC1)CCCCCCCC[N+](C)(C)CC#CCOC1=NOCC1`, in series [1], the pEC50 is 6.89.
In the case of `C[N+](C)(CC#CCOC1=NOCC1)Cc1cc(F)c(/N=N/c2c(F)cccc2F)c(F)c1.[Br-]`, the pEC50 in series [1] came out at 7.2. Moreover, the pIC50 came out at 5.25 in series [3] and 5.4 in series [4]. Also, in series [2], the Stability entry was “Stable”.
Consider `C[N+](C)(CC#CCOC1=NOCC1)Cc1cc(F)c(/N=N/c2c(F)cc(C[N+](C)(C)CC#CCOC3=NOCC3)cc2F)c(F)c1.[Br-].[Br-]`, for which the pEC50 in series [1] came to 8.97. The pIC50 stood at 6.82 in series [3] and 6.44 in series [4]. Further, the Stability entry in series [2] is “Stable”.
In series [1], `C[N+](C)(CC#CCOC1=NOCC1)Cc1ccc(/N=N\c2ccc(C[N+](C)(C)CC#CCOC3=NOCC3)cc2)cc1.[Br-].[Br-]` returned a pEC50 of 7.49. Moreover, the Stability entry in series [2] is “Stable”.
As for `C[N+](C)(CC#CCOC1=NOCC1)Cc1ccc(/N=N/c2ccccc2)cc1.[Br-]`, the pEC50 in series [1] was found to be 5.49. The pIC50 worked out at 5.15 in series [3] and 5.13 in series [4]. For the same molecule, the Stability result in series [2] is given as “Stable”.
`C[N+](C)(CC#CCOC1=NOCC1)Cc1cc(F)c(/N=N\c2c(F)cc(C[N+](C)(C)CC#CCOC3=NOCC3)cc2F)c(F)c1.[Br-].[Br-]` showed a pEC50 in series [1] of 8.3. In addition, the Stability result in series [2] is “Stable”.
Molecule `C[N+](C)(CC#CCOC1=NOCC1)Cc1ccc(/N=N\c2ccccc2)cc1.[Br-]` showed a pEC50 in series [1] of 5.68. Further, in series [2], the Stability result is recorded as “Stable”.
In series [1], `C[N+](C)(CC#CCOC1=NOCC1)CCCCCCCCCC[N+](C)(C)CC#CCOC1=NOCC1` yielded a pEC50 of 7.86.
